System: Mus musculus
Assay: Percent decrease in blood glucose level, after peroral administration of 100 mg/kg of compound in mice; Inactive
Format: functional
Details: route oral

| Structure (SMILES) | Hypoglycemic activity |
| --- | --- |
| CC(C)[C@H]1CC[C@@H](C(=O)N[C@H](Cc2ccccc2)C(=O)O)CC1 | <20% |
| O=C(N[C@H](Cc1ccccc1)C(=O)O)C1CCCCCC1 | <20% |
| CC(C)[C@H]1CC[C@H](C(=O)NCCc2ccccc2)CC1 | <20% |
| O=C(O)[C@@H](Cc1ccccc1)NC(=O)[C@H]1CC[C@H](c2ccccc2)CC1 | <20% |
| CCCCC[C@H]1CC[C@H](C(=O)N[C@H](Cc2ccccc2)C(=O)O)CC1 | <20% |
| CC(C)[C@H]1CC[C@H](C(=O)N[C@@H](Cc2ccccc2)C(N)=O)CC1 | <20% |
| O=C(N[C@H](Cc1ccccc1)C(=O)O)C1CC2CCC1C2 (stereo partly drawn) | <20% |
| O=C(N[C@H](Cc1ccccc1)C(=O)O)C1CCc2ccccc2C1 (stereo partly drawn) | <20% |

Species: Mus musculus
Assay: Hypoglycemic activity causing more than a 20% blood glucose decrease in fasting mice
Format: functional
Details: not given
Procedure, shortened: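 Male ICR-CD1 mice, 5 weeks old, 18 h fasted, groups of five. Oral dosing as a suspension in 0.5% (carboxymethyl)cellulose–0.14 M NaCl, 1 mL/kg; vehicle control run in parallel. Carotid blood taken at 1 h; glucose by glucose-oxidase-peroxidase. Student's t test (p < 0.05). Value is the lowest dose giving >20% glucose decrease.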

| Structure (SMILES) | Minimum effective hypoglycemic dose |
| --- | --- |
| CC(C)[C@H]1CC[C@H](C(=O)N[C@@H](Cc2ccccc2)C(=O)OCc2ccccc2)CC1 | 25 mg/kg |
| CC[C@H]1CC[C@H](C(=O)N[C@H](Cc2ccccc2)C(=O)O)CC1 | 25 mg/kg |
| C[C@H]1CC[C@H](C(=O)N[C@H](Cc2ccccc2)C(=O)O)CC1 | 25 mg/kg |
| CC(C)(C)[C@H]1CC[C@H](C(=O)N[C@H](Cc2ccccc2)C(=O)O)CC1 | 6.3 mg/kg |
| CCC[C@H]1CC[C@H](C(=O)N[C@H](Cc2ccccc2)C(=O)O)CC1 | 25 mg/kg |
| CCCC[C@H]1CC[C@H](C(=O)N[C@H](Cc2ccccc2)C(=O)O)CC1 | 25 mg/kg |
| C=C(C)[C@@H]1CC=C(C(=O)N[C@H](Cc2ccccc2)C(=O)O)CC1 | 25 mg/kg |
| O=C(N[C@H](Cc1ccccc1)C(=O)O)C1CCCCC1 | 100 mg/kg |
| O=C(N[C@H](Cc1ccccc1)C(=O)O)C1CCCC1 | 50 mg/kg |
| CC(C)c1ccc(C(=O)N[C@H](Cc2ccccc2)C(=O)O)cc1 | 25 mg/kg |
| COC(=O)[C@H](Cc1ccccc1)NC(=O)[C@H]1CC[C@H](C(C)C)CC1 | 3.1 mg/kg |
| CC(C)N(C(=O)[C@H](Cc1ccccc1)NC(=O)[C@H]1CC[C@H](C(C)C)CC1)C(C)C | 100 mg/kg |
| CC(C)[C@H]1CC[C@H](C(=O)N[C@@H](Cc2ccccc2)C(=O)O)CC1 [(S)-NATEGLINIDE] | 100 mg/kg |
| CC(C)[C@H]1CC[C@H](C(=O)N[C@H](Cc2ccccc2)C(=O)O)CC1 [NATEGLINIDE] | 1.6 mg/kg |
| CCCCNC(=O)NS(=O)(=O)c1ccc(C)cc1 [TOLBUTAMIDE] | 25 mg/kg |

Source: ChEMBL document CHEMBL1124511, “N-(cyclohexylcarbonyl)-D-phenylalanines and related compounds. A new class of oral hypoglycemic agents. 2” (1989)
